Laboratory results reported in ChEMBL document CHEMBL1135439, “Imidazo[2,1-i]purin-5-ones and related tricyclic water-soluble purine derivatives: potent A(2A)- and A(3)-adenosine receptor antagonists” (J Med Chem, 2002).
Converted amounts (≈) assume the structure as drawn.

target: T1, Adenosine receptor A1 (Rattus norvegicus) (UniProt P25099); test: Percent displacement of [3H]CHA from Adenosine A1 receptor of rat brain cortical membrane at 30 uM; settings: not given
T1 sequence (whole entry): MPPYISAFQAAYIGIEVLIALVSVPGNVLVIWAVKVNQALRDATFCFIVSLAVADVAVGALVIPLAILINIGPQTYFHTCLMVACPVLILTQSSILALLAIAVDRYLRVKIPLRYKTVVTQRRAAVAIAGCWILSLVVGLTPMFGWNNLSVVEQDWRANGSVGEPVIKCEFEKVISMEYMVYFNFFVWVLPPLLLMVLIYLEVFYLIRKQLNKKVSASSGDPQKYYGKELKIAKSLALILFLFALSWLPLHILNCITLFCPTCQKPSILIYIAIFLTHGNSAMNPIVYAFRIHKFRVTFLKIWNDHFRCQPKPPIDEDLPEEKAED
Summary of the method: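 Single-concentration inhibition of [3H]CHA binding to rat cerebral cortical membrane A1 receptors, reported as percent displacement at the stated test concentration. Nonspecific binding was determined with 10 μM 2-chloroadenosine.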

Displacement [%]	SMILES
24	Cn1cnc2c1C1=NCCN1C(=O)N2Cc1ccccc1

target: T2, Adenosine receptor A1 (Rattus norvegicus, UniProt P25099); format: cell membranes, Brain; settings: not given
T2 sequence (P25099 whole entry): T1 sequence (whole entry)

SMILES	Ki [µM]
CN1C(=O)N2CCCCC/N=C\2c2c1ncn2C	60.3
CN1C(=O)N2CCN=C2c2c1ncn2C	79.6
CN1C(=O)N2CCN=C2c2c1nc(-c1ccccc1)n2C	9.7
CC[C@@H]1CN2C(=O)N(C)c3ncn(C)c3C2=N1	75.5
C[C@@H]1CN=C2c3c(ncn3C)N(C)C(=O)N21	23
CCC1CN2C(=O)N(C)c3nc(-c4ccccc4)n(C)c3C2=N1 (centres undefined)	6.1
CN1C(=O)N2CCCN=C2c2c1ncn2C	43.2

Now from value to compound:

Ki [µM]	SMILES
4.7	CC[C@H]1CN2C(=O)N(C)c3nc(-c4ccccc4)n(C)c3C2=N1
14.9	CC[C@H]1CN2C(=O)N(C)c3nc(/C=C/c4ccccc4)n(C)c3C2=N1
0.73	CC[C@H]1CN2C(=O)N(C)c3[nH]c(/C=C/c4ccccc4)nc3C2=N1
1.83	Cn1c(-c2ccccc2)nc2c1C1=NCCN1C(=O)N2
70	C[C@H]1CN=C2c3c(ncn3C)N(C)C(=O)N21
0.95	CC[C@@H]1CN2C(=O)N(C)c3[nH]c(/C=C/c4ccccc4)nc3C2=N1
21.7	CC[C@@H]1CN2C(=O)N(C)c3nc(/C=C/c4ccccc4)n(C)c3C2=N1
19.8	CN1C(=O)N2CCCCN=C2c2c1ncn2C
10.5	CN1C(=O)N2CCCN=C2c2c1nc(Cl)n2C

target: T2, Adenosine receptor A1; test: (§1) Inhibition against Adenosine A1 receptor of rat fat cell membranes (functional antagonist activity); settings: not given
Summary of the method: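 Adenylate cyclase assay in rat fat cell membranes measuring antagonism of R-PIA-elicited AC inhibition. KB was obtained from the Schild equation, using the ratio of R-PIA IC50 values with and without antagonist.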

KB [nM]	SMILES
500	Cn1c(-c2ccccc2)nc2c1C1=NCCN1C(=O)N2

target: T3, Adenosine receptor A2b (Mus musculus) (UniProt Q60614); test: (§2) Inhibition against A2B-Adenosine Receptor in mouse NIH 3T3 fibroblast cell membranes (functional antagonist activity); format: cell-based; settings: not given
T3 sequence (whole entry): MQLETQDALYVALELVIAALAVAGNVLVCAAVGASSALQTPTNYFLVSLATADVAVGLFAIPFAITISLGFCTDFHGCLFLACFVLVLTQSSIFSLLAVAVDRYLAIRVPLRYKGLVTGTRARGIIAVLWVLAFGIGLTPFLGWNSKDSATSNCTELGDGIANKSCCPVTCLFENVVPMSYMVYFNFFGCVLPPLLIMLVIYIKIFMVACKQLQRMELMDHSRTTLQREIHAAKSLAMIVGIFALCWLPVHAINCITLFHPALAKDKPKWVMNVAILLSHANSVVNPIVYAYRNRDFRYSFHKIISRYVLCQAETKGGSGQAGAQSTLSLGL
Summary of the method: (§3)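 Adenylate cyclase assay measuring antagonism of NECA-stimulated AC in rat PC12 membranes (A2A) or NIH 3T3 fibroblast membranes (A2B). KB was obtained from the Schild equation, using the ratio of NECA EC50 values with and without antagonist.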

Kb [µM]	SMILES
3.7	CC[C@H]1CN2C(=O)N(C)c3nc(/C=C/c4ccccc4)n(C)c3C2=N1

target: T4, Adenosine receptor A2a (Rattus norvegicus, UniProt P30543); test: Binding affinity to the adenosine A2A receptor by displacement of [3H]CGS-21680 in rat brain striatal membrane; format: cell membranes; settings: not given
T4 sequence (P30543 whole entry): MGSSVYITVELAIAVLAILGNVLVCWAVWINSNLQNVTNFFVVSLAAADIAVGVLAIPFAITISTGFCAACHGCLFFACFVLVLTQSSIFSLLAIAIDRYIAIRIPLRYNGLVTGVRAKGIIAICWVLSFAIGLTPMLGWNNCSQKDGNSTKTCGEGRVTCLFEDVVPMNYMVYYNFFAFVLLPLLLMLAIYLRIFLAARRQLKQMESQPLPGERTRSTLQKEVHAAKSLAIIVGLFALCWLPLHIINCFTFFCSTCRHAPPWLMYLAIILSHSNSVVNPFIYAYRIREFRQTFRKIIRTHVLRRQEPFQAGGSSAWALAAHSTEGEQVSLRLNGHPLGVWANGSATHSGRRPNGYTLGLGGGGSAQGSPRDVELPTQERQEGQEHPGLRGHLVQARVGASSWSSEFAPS

SMILES	Ki [µM]
CN1C(=O)N2CCCCC/N=C\2c2c1ncn2C	51
CN1C(=O)N2CCN=C2c2c1ncn2C	20.7
CN1C(=O)N2CCN=C2c2c1nc(-c1ccccc1)n2C	20.3
CC[C@@H]1CN2C(=O)N(C)c3ncn(C)c3C2=N1	28.3
C[C@@H]1CN=C2c3c(ncn3C)N(C)C(=O)N21	50.4
CCC1CN2C(=O)N(C)c3nc(-c4ccccc4)n(C)c3C2=N1 (centres undefined)	19.2
CN1C(=O)N2CCCN=C2c2c1ncn2C	28.5

Compounds with a lower Ki, results first:

Ki [µM]	SMILES
16.2	CC[C@H]1CN2C(=O)N(C)c3nc(-c4ccccc4)n(C)c3C2=N1
0.424	CC[C@H]1CN2C(=O)N(C)c3nc(/C=C/c4ccccc4)n(C)c3C2=N1
0.67	CC[C@H]1CN2C(=O)N(C)c3[nH]c(/C=C/c4ccccc4)nc3C2=N1
11.9	Cn1c(-c2ccccc2)nc2c1C1=NCCN1C(=O)N2
12	C[C@H]1CN=C2c3c(ncn3C)N(C)C(=O)N21
0.89	CC[C@@H]1CN2C(=O)N(C)c3[nH]c(/C=C/c4ccccc4)nc3C2=N1
0.547	CC[C@@H]1CN2C(=O)N(C)c3nc(/C=C/c4ccccc4)n(C)c3C2=N1
18.5	CN1C(=O)N2CCCCN=C2c2c1ncn2C
11.9	CN1C(=O)N2CCCN=C2c2c1nc(Cl)n2C
16.1	Cn1cnc2c1C1=NCCN1C(=O)N2Cc1ccccc1

test system: not listed separately; test: Water solubility was determined.; format: ADME; settings: not given
Summary of the method: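 A saturated aqueous solution was prepared and the undissolved residue filtered off. The filtrate was diluted with water and its UV absorbance read at λmax. Concentration was calculated from a previously determined calibration curve for each compound.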

solubility [mM]	SMILES
1210 (≈ 248 mg/mL)	CN1C(=O)N2CCN=C2c2c1ncn2C

test system: not listed separately; test: Water solubility of the compound; format: ADME; settings: read-out: S

solubility [mM]	SMILES
1.45 (≈ 0.408 mg/mL)	CN1C(=O)N2CCN=C2c2c1nc(-c1ccccc1)n2C

target: Adenosine receptor A2a (Rattus norvegicus) (UniProt P30543); test: (§4) Inhibition against A2A-Adenosine Receptor of rat PC12 cell membranes (functional antagonist activity); format: cell-based; settings: PC-12
Sequence (P30543 whole entry): as above

Kb [µM]	SMILES
1	CC[C@H]1CN2C(=O)N(C)c3nc(/C=C/c4ccccc4)n(C)c3C2=N1

target: T5, Adenosine receptor A2b (Mus musculus, UniProt Q60614); test: as §2; format: cell-based; settings: not given; summary of the method: as §3
T5 sequence (Q60614 whole entry): T3 sequence (whole entry)

KB [µM]	SMILES
7	Cn1c(-c2ccccc2)nc2c1C1=NCCN1C(=O)N2

target: T6, Adenosine receptor A3 (Homo sapiens, UniProt P0DMS8); test: Binding affinity against human recombinant Adenosine A3 receptor stably expressed in HEK293 cells by displacing [125I]AB-MECA radioligand; format: cell-based; settings: not given
T6 sequence (P0DMS8 whole entry): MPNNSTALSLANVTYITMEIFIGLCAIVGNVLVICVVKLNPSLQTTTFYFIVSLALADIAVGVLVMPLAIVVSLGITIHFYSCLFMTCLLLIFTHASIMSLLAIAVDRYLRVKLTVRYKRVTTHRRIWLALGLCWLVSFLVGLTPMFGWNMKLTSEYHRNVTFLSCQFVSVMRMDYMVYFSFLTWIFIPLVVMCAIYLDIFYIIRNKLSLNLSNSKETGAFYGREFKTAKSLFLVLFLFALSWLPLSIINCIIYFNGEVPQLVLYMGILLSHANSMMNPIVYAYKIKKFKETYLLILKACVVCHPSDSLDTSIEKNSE

Ki [µM]	SMILES
30.6	CC[C@H]1CN2C(=O)N(C)c3nc(/C=C/c4ccccc4)n(C)c3C2=N1
0.047	Cn1c(-c2ccccc2)nc2c1C1=NCCN1C(=O)N2
0.64	CC[C@@H]1CN2C(=O)N(C)c3[nH]c(/C=C/c4ccccc4)nc3C2=N1
1.7	CC[C@@H]1CN2C(=O)N(C)c3nc(/C=C/c4ccccc4)n(C)c3C2=N1
3.33	CN1C(=O)N2CCN=C2c2c1nc(-c1ccccc1)n2C

target: T4, Adenosine receptor A2a; test: as §4; format: cell-based, PC-12; settings: not given; summary of the method: as §3

KB [µM]	SMILES
17.2	Cn1c(-c2ccccc2)nc2c1C1=NCCN1C(=O)N2

target: T1, Adenosine receptor A1 (Rattus norvegicus); test: as §1; settings: not given

Kb [µM]	SMILES
33	CC[C@H]1CN2C(=O)N(C)c3nc(/C=C/c4ccccc4)n(C)c3C2=N1

target: T7, Adenosine receptor A3 (Homo sapiens) (UniProt P0DMS8); test: Percent displacement against human Adenosine A3 receptor expressed in HEK293 cells by displacing [125I]AB-MECA at 10 uM; format: cell-based; settings: not given
T7 sequence (whole entry): T6 sequence (P0DMS8 whole entry)

Displacement [%]	SMILES
40	CN1C(=O)N2CCN=C2c2c1ncn2C
17	CCC1CN2C(=O)N(C)c3nc(-c4ccccc4)n(C)c3C2=N1 (centres undefined)
